Key:
Candida parapsilosis [1] = assay: Antifungal activity against Candida parapsilosis infected cyclophosphamide-immunocompromized Crl:CD1(ICR) mouse assessed as fungal density in lung at 0.5 mg/kg, po for 5 days measured on day 12; type: functional
Outline: (§1)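 Female specific-pathogen-free ICR (Crl:CD-1) mice, ≈20–22 g, made neutropenic with cyclophosphamide 100 mg/kg i.p. once daily for 3 days. On day 3, infected i.p. with 1 × 10^4 C. parapsilosis ATCC 22019 blastospores. Oral gavage dosing began 6 h postinfection, then once daily for 5 days; placebo was 0.1 ml saline. Left kidney or lungs homogenized in 0.9% saline and plated on Sabouraud dextrose agar, 48 h at 35°C. Result is log10 cfu/g (n = 5).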

Candida parapsilosis [2] = assay: Antifungal activity against Candida parapsilosis infected cyclophosphamide-immunocompromized Crl:CD1(ICR) mouse assessed as survival at 0.5 mg/kg, po for 5 days; type: functional
Outline: (§2)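 Female ICR (Crl:CD-1) mice on cyclophosphamide 100 mg/kg i.p. daily for 3 days, then infected i.p. on day 3 with 1 × 10^4 C. parapsilosis ATCC 22019 blastospores. Oral gavage dosing started 6 h postinfection and continued once daily for 5 days, with saline placebo. Mice observed thrice daily for […]. Moribund animals were killed and counted as dying the next day. Mean survival time compared to controls by one-way ANOVA and Kaplan–Meier.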

Candida parapsilosis [3] = assay: Antifungal activity against Candida parapsilosis infected cyclophosphamide-immunocompromized Crl:CD1(ICR) mouse assessed as fungal density in brain at 0.5 mg/kg, po for 5 days measured on day 12; type: functional
Candida parapsilosis [4] = assay: Antifungal activity against Candida parapsilosis infected cyclophosphamide-immunocompromized Crl:CD1(ICR) mouse assessed as fungal density in kidney at 0.5 mg/kg, po for 5 days measured on day 12; type: functional; outline: as §1
Candida parapsilosis [5] = assay: Antifungal activity against Candida parapsilosis infected cyclophosphamide-immunocompromized Crl:CD1(ICR) mouse assessed as fungal density in kidney at 0.5 mg/kg, po for 5 days measured on day 12 in presence beauvericin; type: functional; outline: as §1
Candida parapsilosis [6] = assay: Antifungal activity against Candida parapsilosis infected cyclophosphamide-immunocompromized Crl:CD1(ICR) mouse assessed as survival at 0.5 mg/kg, po for 5 days in presence of beauvericin; type: functional; outline: as §2
Candida parapsilosis [7] = assay: Antifungal activity against Candida parapsilosis infected cyclophosphamide-immunocompromized Crl:CD1(ICR) mouse assessed as survival at 10 mg/kg, po for 5 days; type: functional; outline: as §2
Candida parapsilosis [8] = assay: Antifungal activity against Candida parapsilosis infected cyclophosphamide-immunocompromized Crl:CD1(ICR) mouse assessed as fungal density in lung at 10 mg/kg, po for 5 days measured on day 12; type: functional; outline: as §1
HepG2 [9] = assay: Toxicity against human HepG2 cells at 6.25 ug/ml in presence of merine microbial F10104 extract; type: cell-based
Candida parapsilosis [10] = assay: Antifungal activity against Candida parapsilosis infected cyclophosphamide-immunocompromized Crl:CD1(ICR) mouse assessed as fungal density in lung at 50 mg/kg, po for 5 days measured on day 12; type: functional; outline: as §1
Candida parapsilosis [11] = assay: Antifungal activity against Candida parapsilosis infected cyclophosphamide-immunocompromized Crl:CD1(ICR) mouse assessed as survival at 50 mg/kg, po for 5 days; type: functional; outline: as §2
HepG2 [12] = assay: Toxicity against human HepG2 cells at 50 ug/ml; type: cell-based
HepG2 [13] = assay: Toxicity against human HepG2 cells at 100 ug/ml; type: cell-based
Candida parapsilosis [14] = assay: Antifungal activity against Candida parapsilosis infected cyclophosphamide-immunocompromized Crl:CD1(ICR) mouse assessed as fungal density in kidney at 50 mg/kg, po for 5 days measured on day 12; type: functional; outline: as §1
Candida parapsilosis [15] = assay: Antifungal activity against Candida parapsilosis infected cyclophosphamide-immunocompromized Crl:CD1(ICR) mouse assessed as fungal density in lung at 0.5 mg/kg, po for 5 days measured on day 12 in presence beauvericin; type: functional; outline: as §1
Candida parapsilosis [16] = assay: Antifungal activity against Candida parapsilosis infected cyclophosphamide-immunocompromized Crl:CD1(ICR) mouse assessed as fungal density in kidney at 10 mg/kg, po for 5 days measured on day 12; type: functional; outline: as §1

Structure (SMILES): CC(C)[C@@H]1OC(=O)[C@@H](Cc2ccccc2)N(C)C(=O)[C@H](C(C)C)OC(=O)[C@@H](Cc2ccccc2)N(C)C(=O)[C@H](C(C)C)OC(=O)[C@@H](Cc2ccccc2)N(C)C1=O (single isomer, unassigned) [BEAUVERICIN]
- Log10 cfu (Candida parapsilosis [1]): 5.2
- Survival (Candida parapsilosis [2]): 8.3 days
- Log10 cfu (Candida parapsilosis [3]): 3.2
- Log10 cfu (Candida parapsilosis [4]): 9.3

Structure (SMILES): CC(=O)N1CCN(c2ccc(OCC3COC(Cn4ccnc4)(c4ccc(Cl)cc4Cl)O3)cc2)CC1 (centres undefined) [KETOCONAZOLE]
- Log10 cfu (Candida parapsilosis [5]): 1.3
- Survival (Candida parapsilosis [6]): >21 days
- Survival (Candida parapsilosis [7]): 14.2 days
- Log10 cfu (Candida parapsilosis [8]): 3.5
- Activity (HepG2 [9]): Non-toxic
- Log10 cfu (Candida parapsilosis [1]): 4.8
- Log10 cfu (Candida parapsilosis [10]): 2.6
- Survival (Candida parapsilosis [11]): 19.4 days
- Survival (Candida parapsilosis [2]): 9.2 days
- Activity (HepG2 [12]): Toxic
- Activity (HepG2 [13]): Toxic
- Log10 cfu (Candida parapsilosis [14]): 5.5
- Log10 cfu (Candida parapsilosis [4]): 8.4
- Log10 cfu (Candida parapsilosis [15]): 1.2
- Log10 cfu (Candida parapsilosis [16]): 7.6
